Results taken from ChEMBL document CHEMBL4373737, “New thiazole-2(3H)-thiones containing 4-(3,4,5-trimethoxyphenyl) moiety as anticancer agents” (Eur J Med Chem, 2020).
The source made the active and inactive calls. The rule behind the calls is not given here.

Columns and labels:
A549 [1] = assay: Cytotoxicity against human A549 cells assessed as reduction in cell viability after 48 hrs by MTT assay; format: functional, cell-based; settings: A549, 48 h
Summary of the method: (§1)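 MTT viability assay. Stocks in DMSO were diluted into culture medium to final 1, 5, 10, 50 and 100 µg/mL, with DMSO below 1%. A549, MCF-7, SKOV3 and normal mouse fibroblast L929 were used, with etoposide as reference. Values are means of three experiments. L929 was also tested up to 200 µg/mL alongside cisplatin 50 µg/mL.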

MCF7 [2] = assay: Cytotoxicity against human MCF7 cells assessed as reduction in cell viability after 48 hrs by MTT assay; format: functional, cell-based; settings: MCF7, 48 h; summary of the method: as §1
SK-OV-3 [3] = assay: Cytotoxicity against human SKOV3 cells assessed as reduction in cell viability after 48 hrs by MTT assay; format: functional, cell-based; settings: SK-OV-3, 48 h; summary of the method: as §1
L929 [4] = assay: Genotoxicity in mouse L929 cells assessed as induction of DNA damage at 0.5 ug/ml incubated for 1 hr by alkaline comet assay; format: toxicity, cell-based; settings: l929, 1 h
Summary of the method: (§2)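 Alkaline comet assay in L929 seeded at 250000 cells/well and exposed for 1 h to 10 µg/mL; etoposide 0.5 µg/mL served as positive control and untreated cells as negative. Cells were embedded in low-melt agarose and lysed 1 h at 4 °C (2.5 M NaCl, 100 mM EDTA, 10 mM Tris, pH 10, 10% DMSO, 1% Triton X-100). DNA unwound 40 min at pH>13, electrophoresed 25 V/300 mA 20 min, neutralized, stained with ethidium bromide. Tail length, % tail DNA and tail moment scored; mean ± SEM.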

MCF7 [5] = assay: Cell cycle arrest in human MCF7 cells assessed as accumulation at sub-G1 phase at 12 ug/ml after 48 hrs by RNase A/propidium iodide staining based FACScalibur flow cytometry (reference value: 0.66 %); format: functional
Summary of the method: (§3)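 MCF-7 seeded at 25×10^4 cells/well, treated 24 h later with 12 µg/mL for 48 h; untreated control. Cells washed in cold PBS, fixed in 70% ethanol ≥3 h, RNase A 1 h at room temperature, then propidium iodide. Phase distribution (sub-G1, G1, S, G2/M) read by flow cytometry.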

L929 [6] = assay: Cytotoxicity against mouse L929 cells assessed as […] cell viability after 48 hrs by MTT assay; format: cell-based; settings: L929, 48 h; summary of the method: as §1
[7] = Hemolytic activity in human erythrocytes at 10 ug/ml after 1 hr relative to control; format: ADME, cell-based, Erythrocyte; settings: read-out: Activity
Summary of the method: (§4)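 Human erythrocytes; DMSO stock added 1:20 to diluted cells to give final 1, 5 and 10 µg/mL. DMSO served as negative control and Triton X-100 (2% v/v) as positive (100%) control. Percent hemolysis measured in three repeats, mean ± SD.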

Erythrocyte = assay: Hemolytic activity in human erythrocytes at 1 to 5 ug/ml after 1 hr; format: ADME, cell-based; summary of the method: as §4
L929 [8] = assay: Genotoxicity in mouse L929 cells assessed as induction of DNA damage at 10 ug/ml incubated for 1 hr by alkaline comet assay; format: toxicity, cell-based; settings: l929, 1 h; summary of the method: as §2
[9] = (§5) Inhibition of sheep brain tubulin polymerization incubated for 15 mins in presence of GTP by turbidimetric method; set-up: species or system Ovis aries
Summary of the method: (§6)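 Tubulin purified from sheep brain by three polymerization/depolymerization cycles. It was preincubated 15 min on ice with 0.5, 2, 10 or 20 µg/mL, then polymerization started with 1 mM GTP at 37 °C and followed by turbidity at 350 nm. IC50 was taken from area under the curve, with untreated control set as 100% polymerization. Colchicine served as reference.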

Ovis aries [10] = organism: Ovis aries; assay: as §5; summary of the method: as §6
MCF7 [11] = assay: Cell cycle arrest in human MCF7 cells assessed as accumulation at G1 phase at 12 ug/ml after 48 hrs by RNase A/propidium iodide staining based FACScalibur flow cytometry (reference value: 44.45 %); format: functional; summary of the method: as §3
MCF7 [12] = assay: Cell cycle arrest in human MCF7 cells assessed as accumulation at S phase at 12 ug/ml after 48 hrs by RNase A/propidium iodide staining based FACScalibur flow cytometry (reference value: 38.2 %); format: functional; summary of the method: as §3
MCF7 [13] = assay: Cell cycle arrest in human MCF7 cells assessed as accumulation at G2/M phase at 12 ug/ml after 48 hrs by RNase A/propidium iodide staining based FACScalibur flow cytometry (reference value: 16.69 %); format: functional; summary of the method: as §3
SK-OV-3 [14] = assay: Induction of apoptosis in human SKOV3 cells assessed as viable cells at 2 ug/ml after 48 hrs by AnnexinV-FITC/propidium iodide staining based FACScan flow cytometry analysis relative to control; format: functional; settings: SK-OV-3, 48 h, read-out: Activity
Summary of the method: (§7)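 SKOV3 seeded at 1×10^6 cells/well for 24 h, then given fresh medium containing 2 or 4 µg/mL for 48 h. Cells harvested by trypsinization, PBS-washed, stained with Annexin-V-FITC 15 min at room temperature, then PI 10 min. Flow cytometry with 488 nm excitation; quadrants were necrotic, late apoptotic, viable and early apoptotic.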

SK-OV-3 [15] = assay: Induction of apoptosis in human SKOV3 cells assessed as early apoptotic cells at 2 ug/ml after 48 hrs by AnnexinV-FITC/propidium iodide staining based FACScan flow cytometry analysis relative to control; format: functional; summary of the method: as §7
SK-OV-3 [16] = assay: Induction of apoptosis in human SKOV3 cells assessed as late apoptotic cells at 2 ug/ml after 48 hrs by AnnexinV-FITC/propidium iodide staining based FACScan flow cytometry analysis relative to control; format: functional; summary of the method: as §7
SK-OV-3 [17] = assay: Induction of apoptosis in human SKOV3 cells assessed as necrotic cells at 2 ug/ml after 48 hrs by AnnexinV-FITC/propidium iodide staining based FACScan flow cytometry analysis relative to control; format: functional; summary of the method: as §7
SK-OV-3 [18] = assay: Induction of apoptosis in human SKOV3 cells assessed as viable cells at 4 ug/ml after 48 hrs by AnnexinV-FITC/propidium iodide staining based FACScan flow cytometry analysis relative to control; format: functional; settings: SK-OV-3, 48 h, read-out: Activity; summary of the method: as §7
SK-OV-3 [19] = assay: Induction of apoptosis in human SKOV3 cells assessed as early apoptotic cells at 4 ug/ml after 48 hrs by AnnexinV-FITC/propidium iodide staining based FACScan flow cytometry analysis relative to control; format: functional; summary of the method: as §7
SK-OV-3 [20] = assay: Induction of apoptosis in human SKOV3 cells assessed as late apoptotic cells at 4 ug/ml after 48 hrs by AnnexinV-FITC/propidium iodide staining based FACScan flow cytometry analysis relative to control; format: functional; summary of the method: as §7
SK-OV-3 [21] = assay: Induction of apoptosis in human SKOV3 cells assessed as necrotic cells at 4 ug/ml after 48 hrs by AnnexinV-FITC/propidium iodide staining based FACScan flow cytometry analysis relative to control; format: functional; summary of the method: as §7
B16 = assay: Cytotoxicity against mouse B16 cells assessed as reduction in cell growth; format: functional, cell-based
HCT-116 = assay: Cytotoxicity against human HCT116 cells assessed as reduction in cell growth; format: functional, cell-based
MCF7 [22] = assay: Cytotoxicity against human MCF7 cells assessed as reduction in cell growth; format: functional, cell-based
A549 [23] = assay: Cytotoxicity against human A549 cells assessed as reduction in cell growth; format: functional, cell-based
PC-3 = assay: Cytotoxicity against human PC3 cells assessed as reduction in cell growth; format: functional, cell-based
Ovis aries [24] = organism: Ovis aries; assay: Inhibition of colchicine binding to sheep brain tubulin assessed as decrease in fluorescence of colchicine-tubulin complex at 1 to 5 uM by fluorescence based assay
Summary of the method: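 Purified tubulin (0.25 µM) incubated 1 h at 37 °C with colchicine 0.1, 0.25, 0.5 or 1 µM, then test compound at final 1 or 5 µM. Fluorescence read at ex 360/em 430 nm, corrected for compound background, expressed as F/F0; n=3.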

COc1cc([C@@H]2c3cc4c(cc3[C@@H](O[C@@H]3O[C@@H]5CO[C@@H](C)O[C@H]5[C@H](O)[C@H]3O)[C@H]3COC(=O)[C@H]23)OCO4)cc(OC)c1O [ETOPOSIDE]
IC50 (A549 [1]): 6 µM
IC50 (MCF7 [2]): 5.7 µM
IC50 (SK-OV-3 [3]): 9.2 µM
Activity (L929 [4]): Toxic

COc1cc(-c2csc(=S)n2Cc2ccc(O)cc2)cc(OC)c1OC
IC50 (A549 [1]): 15.6 µM
IC50 (MCF7 [2]): 22 µM
IC50 (SK-OV-3 [3]): 18.7 µM

COc1cc(-c2csc(=S)n2Cc2ccccc2)cc(OC)c1OC
IC50 (A549 [1]): 12.1 µM
IC50 (MCF7 [2]): 13.9 µM
IC50 (SK-OV-3 [3]): 17.5 µM

COc1cc(-c2csc(=S)n2-c2ccc(Cl)c(Cl)c2)cc(OC)c1OC
IC50 (A549 [1]): 12.1 µM
IC50 (MCF7 [2]): 9.6 µM
IC50 (SK-OV-3 [3]): 17.9 µM

COc1cc(-n2c(-c3ccc(Cl)cc3)csc2=S)cc(OC)c1OC
IC50 (MCF7 [2]): > 100 µg/mL

COc1cc(-c2csc(=S)n2Cc2ccc(F)cc2)cc(OC)c1OC
IC50 (A549 [1]): 15.8 µM
IC50 (MCF7 [2]): 10 µM
IC50 (SK-OV-3 [3]): 18.6 µM

COc1cc(C2(O)CSC(=S)N2Cc2ccccc2)cc(OC)c1OC (stereo not given)
IC50 (A549 [1]): 12.8 µM
IC50 (MCF7 [2]): 13.4 µM
IC50 (SK-OV-3 [3]): 13.8 µM

COc1cc(C2(O)CSC(=S)N2C)cc(OC)c1OC (stereo not given)
IC50 (A549 [1]): 10.2 µM
IC50 (MCF7 [2]): 26.1 µM
IC50 (SK-OV-3 [3]): 13.4 µM

COc1cc(C2(O)CSC(=S)N2Cc2ccc(Cl)cc2)cc(OC)c1OC (stereo not given)
IC50 (A549 [1]): 11.6 µM
IC50 (MCF7 [2]): 18.8 µM
IC50 (SK-OV-3 [3]): 18.1 µM

COc1cc(-c2csc(=S)n2C)cc(OC)c1OC
IC50 (A549 [1]): 17.5 µM
IC50 (MCF7 [2]): 27.7 µM
IC50 (SK-OV-3 [3]): 23.4 µM

COc1cc(C2(O)CSC(=S)N2Cc2ccccc2Cl)cc(OC)c1OC (stereo not given)
IC50 (A549 [1]): 14.6 µM
IC50 (MCF7 [2]): 12.3 µM
IC50 (SK-OV-3 [3]): 12.1 µM

COc1cc(-c2csc(=S)n2-c2ccc(Cl)cc2)cc(OC)c1OC
IC50 (A549 [1]): 15.4 µM
IC50 (MCF7 [2]): 16.9 µM
IC50 (SK-OV-3 [3]): 17.7 µM

COc1cc(-c2csc(=S)n2Cc2ccc(Cl)cc2)cc(OC)c1OC
Activity (MCF7 [5]): 17.28%
IC50 (A549 [1]): 6.7 µM
IC50 (MCF7 [2]): 5.9 µM
IC50 (SK-OV-3 [3]): 18.1 µM
IC50 (L929 [6]): > 200 µg/mL
hemolysis at 1 h, 10 ug/ml [7]: < 25%
Activity (Erythrocyte): Non-Toxic
Activity (L929 [8]): Toxic
IC50 [9]: 9.97 µg/mL
inhibition (Ovis aries [10]): Dose-dependent effect
Activity (MCF7 [11]): 54.57%
Activity (MCF7 [12]): 22.43%
Activity (MCF7 [13]): 5.72%
viability at 2 µg/mL (SK-OV-3 [14]): 64.1%
Activity (SK-OV-3 [15]): 6.2%
Activity (SK-OV-3 [16]): 13.55%
Activity (SK-OV-3 [17]): 16.12%
viability at 4 µg/mL (SK-OV-3 [18]): 64.1%
Activity (SK-OV-3 [19]): 6.2%
Activity (SK-OV-3 [20]): 15.49%
Activity (SK-OV-3 [21]): 19.9%

COc1cc(C2(O)CSC(=S)N2Cc2ccc(F)cc2)cc(OC)c1OC (stereo not given)
IC50 (A549 [1]): 21.4 µM
IC50 (MCF7 [2]): 12 µM
IC50 (SK-OV-3 [3]): 12.4 µM

COc1ccc(-c2coc(=O)n2-c2cc(OC)c(OC)c(OC)c2)cc1N
IC50 (B16): 0.0011 to 0.0043 µM
IC50 (HCT-116): 0.0011 to 0.0043 µM
IC50 (MCF7 [22]): 0.0011 to 0.0043 µM
IC50 (A549 [23]): 0.0011 to 0.0043 µM
IC50 (PC-3): 0.0011 to 0.0043 µM

COc1cc(-c2csc(=S)n2Cc2ccccc2Cl)cc(OC)c1OC
Activity (MCF7 [5]): 14.74%
IC50 (A549 [1]): 13.8 µM
IC50 (MCF7 [2]): 2.8 µM
IC50 (SK-OV-3 [3]): 13.5 µM
IC50 (L929 [6]): > 200 µg/mL
hemolysis at 1 h, 10 ug/ml [7]: < 25%
Activity (L929 [8]): Non-Toxic
IC50 [9]: 5.14 µg/mL
inhibition (Ovis aries [10]): Dose-dependent effect
inhibition (Ovis aries [24]): Active
Activity (MCF7 [11]): 78.02%
Activity (MCF7 [12]): 7.17%
Activity (MCF7 [13]): 0.07%
viability at 2 µg/mL (SK-OV-3 [14]): 68.9%
Activity (SK-OV-3 [15]): 3.06%
Activity (SK-OV-3 [16]): 15.49%
Activity (SK-OV-3 [17]): 12.57%
viability at 4 µg/mL (SK-OV-3 [18]): 58.9%
Activity (SK-OV-3 [19]): 7.6%
Activity (SK-OV-3 [20]): 19.81%
Activity (SK-OV-3 [21]): 13.72%
